pIC50: −log10 of the molar value.
How the values were obtained:
E-selectin = target: T1, E-selectin (Homo sapiens, UniProt P16581); experiment: Inhibitory activity against human chimeric E-selectin-Ig
T1 sequence (P16581 whole entry): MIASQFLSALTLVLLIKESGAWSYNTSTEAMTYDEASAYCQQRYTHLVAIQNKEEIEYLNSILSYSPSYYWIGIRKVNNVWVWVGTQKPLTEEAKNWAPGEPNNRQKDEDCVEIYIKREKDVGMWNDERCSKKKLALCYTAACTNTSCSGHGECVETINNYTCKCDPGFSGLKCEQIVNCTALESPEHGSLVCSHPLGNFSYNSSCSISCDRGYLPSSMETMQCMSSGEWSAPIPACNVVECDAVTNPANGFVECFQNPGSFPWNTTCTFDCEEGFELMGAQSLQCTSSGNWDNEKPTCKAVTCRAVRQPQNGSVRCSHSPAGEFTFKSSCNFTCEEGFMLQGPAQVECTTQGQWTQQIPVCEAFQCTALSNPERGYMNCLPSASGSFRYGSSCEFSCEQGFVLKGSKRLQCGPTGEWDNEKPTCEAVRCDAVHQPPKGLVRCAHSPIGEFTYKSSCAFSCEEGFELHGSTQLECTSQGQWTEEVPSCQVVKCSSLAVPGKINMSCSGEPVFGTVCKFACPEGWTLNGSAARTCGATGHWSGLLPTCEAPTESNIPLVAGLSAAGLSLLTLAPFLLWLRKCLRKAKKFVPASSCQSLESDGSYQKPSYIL
Outline: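 Competitive ELISA. sLeX-pentaceramide was adsorbed at 100 pmol per well and blocked with 5% BSA-PBS. E-selectin-Ig fusion (lectin, EGF and two complement regulatory repeats on human IgG1 hinge/CH2/CH3; cDNA from HUVEC mRNA) was precomplexed 30 min with biotin-anti-human IgG(Fc)/streptavidin-alkaline phosphatase. Compound at 100, 25, 6.25 or 1.56 µM final was preincubated with the complex 30 min, then 37 °C for 45 min. pNPP read at 405 nm; duplicates.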

P-selectin = target: T2, P-selectin (Homo sapiens, UniProt P16109); experiment: Inhibitory activity against human chimeric Selectin P-Ig
T2 sequence (P16109 whole entry): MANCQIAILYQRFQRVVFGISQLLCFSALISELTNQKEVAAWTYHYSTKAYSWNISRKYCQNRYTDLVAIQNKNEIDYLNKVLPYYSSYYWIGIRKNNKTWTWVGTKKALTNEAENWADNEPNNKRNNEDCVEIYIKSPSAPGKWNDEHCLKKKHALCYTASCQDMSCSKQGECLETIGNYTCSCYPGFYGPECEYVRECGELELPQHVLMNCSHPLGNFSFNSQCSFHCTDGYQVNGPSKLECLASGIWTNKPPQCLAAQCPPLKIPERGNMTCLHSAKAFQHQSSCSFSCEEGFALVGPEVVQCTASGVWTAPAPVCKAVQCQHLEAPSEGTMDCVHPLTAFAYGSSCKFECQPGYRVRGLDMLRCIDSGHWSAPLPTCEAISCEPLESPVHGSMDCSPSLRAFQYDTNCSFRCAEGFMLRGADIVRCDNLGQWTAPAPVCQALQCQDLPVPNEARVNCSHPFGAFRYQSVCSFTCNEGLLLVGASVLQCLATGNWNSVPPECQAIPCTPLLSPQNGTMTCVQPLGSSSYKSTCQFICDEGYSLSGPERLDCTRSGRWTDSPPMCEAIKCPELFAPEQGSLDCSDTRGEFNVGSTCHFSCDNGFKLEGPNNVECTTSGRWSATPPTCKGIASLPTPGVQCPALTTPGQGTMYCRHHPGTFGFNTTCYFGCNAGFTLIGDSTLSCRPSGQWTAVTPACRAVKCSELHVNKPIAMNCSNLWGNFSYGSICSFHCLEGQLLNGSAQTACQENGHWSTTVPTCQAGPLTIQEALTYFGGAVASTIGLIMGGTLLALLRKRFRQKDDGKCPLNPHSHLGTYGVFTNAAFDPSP
Outline: (§1)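 Competition against binding of the sLeX pentasaccharide ceramide ligand to purified selectin-Ig. The fusions carry the lectin, EGF and two complement regulatory repeats on the human IgG1 hinge/Fc and were expressed in COS7 (transient) or CHO (stable) cells. The P-selectin cDNA came from HUVEC mRNA and the L-selectin cDNA from Jurkat mRNA, both by RT-PCR.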

L-selectin = target: T3, L-selectin (Homo sapiens, UniProt P14151); experiment: Inhibitory activity against human chimeric L-selectin-Ig; outline: as §1
T3 sequence (P14151 whole entry): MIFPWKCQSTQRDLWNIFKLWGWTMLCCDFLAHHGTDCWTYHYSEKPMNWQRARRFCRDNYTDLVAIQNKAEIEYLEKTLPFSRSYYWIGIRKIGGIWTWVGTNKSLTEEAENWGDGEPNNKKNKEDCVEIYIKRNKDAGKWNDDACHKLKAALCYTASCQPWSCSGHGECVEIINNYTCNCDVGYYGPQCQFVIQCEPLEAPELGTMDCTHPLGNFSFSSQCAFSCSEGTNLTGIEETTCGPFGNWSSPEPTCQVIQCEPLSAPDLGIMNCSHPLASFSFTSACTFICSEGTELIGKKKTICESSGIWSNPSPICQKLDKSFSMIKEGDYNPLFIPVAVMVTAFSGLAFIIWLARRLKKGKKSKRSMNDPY

| pIC50 (E-selectin) | pIC50 (P-selectin) | pIC50 (L-selectin) | SMILES |
| --- | --- | --- | --- |
| < 3.00 | 3.25 | < 3.00 | C[C@@H]1O[C@@H](O[C@@H]2CCO[C@H](CO)[C@H]2O[C@@H]2O[C@H](CO)[C@H](O)[C@H](OS(=O)(=O)O)[C@H]2O)[C@@H](O)[C@H](O)[C@@H]1O |
| 3.62 | < 3.00 | 3.66 | CC(=O)N[C@H]1[C@H]([C@H](O)[C@H](O)CO)O[C@@](O[C@@H]2[C@H](O)[C@@H](O)[C@H](O[C@H]3[C@H](O[C@@H]4O[C@@H](C)[C@@H](O)[C@@H](O)[C@@H]4O)[C@@H](O)CO[C@@H]3CO)O[C@@H]2O)(C(=O)O)C[C@@H]1O |

The remaining lines, values behind:

| SMILES | pIC50 (E-selectin) | pIC50 (P-selectin) | pIC50 (L-selectin) |
| --- | --- | --- | --- |
| C[C@@H]1O[C@@H](O[C@H]2[C@H](O[C@@H]3O[C@H](CO)[C@H](O)[C@H](OS(=O)(=O)O)[C@H]3O)[C@@H](CO)OC[C@@H]2O)[C@@H](O)[C@H](O)[C@@H]1O | < 3.00 | 3.17 | < 3.00 |
| CC(=O)N[C@H]1CO[C@H](CO)[C@@H](O[C@@H]2O[C@H](CO)[C@H](O)[C@H](OS(=O)(=O)O)[C@H]2O)[C@@H]1O[C@@H]1O[C@@H](C)[C@@H](O)[C@@H](O)[C@@H]1O | < 3.00 | < 3.00 | < 3.00 |
| CC(=O)N[C@H]1[C@H]([C@H](O)[C@H](O)CO)O[C@@](O[C@H]2[C@@H](O)[C@@H](CO)O[C@@H](O[C@@H]([C@H](O[C@@H]3O[C@@H](C)[C@@H](O)[C@@H](O)[C@@H]3O)[C@H](C=O)NC(C)=O)[C@H](O)CO)[C@@H]2O)(C(=O)O)C[C@@H]1O [SIALYL LEWIS X] | 3.22 | < 3.00 | < 3.00 |
| C[C@@H]1O[C@@H](O[C@@H]2CCO[C@H](CO)[C@H]2O[C@@H]2O[C@H](CO)[C@H](O)[C@H](OP(=O)(O)O)[C@H]2O)[C@@H](O)[C@H](O)[C@@H]1O | < 3.00 | < 3.00 | 3.38 |

— ChEMBL document CHEMBL1129038, “Studies on selectin blocker. 1. Structure-activity relationships of sialyl Lewis X analogs” (J Med Chem, 1996)
